According to ChEMBL document CHEMBL4689842, “EUbOPEN Chemogenomics Library wave 1” (2021):

Tests used:
Assay type in all cases: toxicity, cell-based
[1] = tested on: Fibroblast; assay: Multiplex assay against human fibroblast
Procedure, shortened: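 Compound was added to live cells that had been stained at seeding with Hoechst33342, BioTracker Green Microtubule Cytoskeleton Dye, MitoTracker Red and Annexin V Alexa Fluor 680, and imaging followed on a CQ1 microscope at 37°C and 5% CO2. CellPathfinder machine-learning gating divided cells into Hoechst high-intensity objects or normal cells, normal cells into healthy, pyknosed or fragmented nuclei, and pyknosed cells into mitotic or apoptotic. Tubulin, mitochondrial-mass and membrane-permeability phenotypes are per cents of healthy-nucleus cells.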

[2] = tested on: HEK-293T; assay: Incucyte cell viability with HEK293T; conditions: human, 10 µM, compound concentration 10 uM; note: filed as whole numbers so only -1 and 0 and 1 occur
[3] = tested on: Fibroblast; assay: Incucyte cell viability with human fibroblast; conditions: 10 µM, compound concentration 10 uM; note: filed as whole numbers so only -1 and 0 and 1 occur
[4] = tested on: U2OS; assay: Incucyte cell viability with U2OS; conditions: human, 10 µM, compound concentration 10 uM; note: filed as whole numbers so only -1 and 0 and 1 occur
[5] = 12 h, 1 µM, compound concentration 1 uM, replicate 1
[6] = 12 h, 1 µM, compound concentration 1 uM, replicate 2
[7] = 12 h, 10 µM, compound concentration 10 uM, replicate 1
[8] = 12 h, 10 µM, compound concentration 10 uM, replicate 2
[9] = 24 h, 1 µM, compound concentration 1 uM, replicate 1
[10] = 24 h, 1 µM, compound concentration 1 uM, replicate 2
[11] = 24 h, 10 µM, compound concentration 10 uM, replicate 1
[12] = 24 h, 10 µM, compound concentration 10 uM, replicate 2
[13] = 48 h, 1 µM, compound concentration 1 uM, replicate 1
[14] = 48 h, 1 µM, compound concentration 1 uM, replicate 2
[15] = 48 h, 10 µM, compound concentration 10 uM, replicate 1
[16] = 48 h, 10 µM, compound concentration 10 uM, replicate 2
[17] = 0 h, replicate number 1, timepoint 0 hours

For `CNc1oc(-c2cccc3ccccc23)nc1C#N`, the “Population Apoptotic (%)” value [1, 5] was 75%, the “Population Fragmented Nuclei (%)” value [1, 5] was 65% and the “Population Healthy Nuclei (%)” value [1, 5] was 23%. For the same compound, the “Population Hoechst High Intensity Objects (%)” value [1, 5] was 70%, the “Population Membrane Permeable-Phenotype (%)” value [1, 5] was 25% and the “Population Mitochondria Different-Phenotype (%)” value [1, 5] was 0%. The “Population Mitotic Cells (%)” value [1, 5] was 25%, the “Population Normal (%)” value [1, 5] was 29% and the “Population Pyknosed Nuclei (%)” value [1, 5] was 10%. The “Population Tubulin-Different-Phenotype (%)” value [1, 5] was 14%, the “Total Cell Count” value [1, 5] was 381 and the “Population Apoptotic (%)” value [1, 6] was 0%. The “Population Fragmented Nuclei (%)” value [1, 6] was 29%, the “Population Healthy Nuclei (%)” value [1, 6] was 67% and the “Population Hoechst High Intensity Objects (%)” value [1, 6] was 15%. The “Population Membrane Permeable-Phenotype (%)” value [1, 6] was 3%, the “Population Mitochondria Different-Phenotype (%)” value [1, 6] was 11% and the “Population Mitotic Cells (%)” value [1, 6] was 100%. For the same compound, the “Population Normal (%)” value [1, 6] was 84%, the “Population Pyknosed Nuclei (%)” value [1, 6] was 2% and the “Population Tubulin-Different-Phenotype (%)” value [1, 6] was 7%. The “Total Cell Count” value [1, 6] was 100, the “Population Apoptotic (%)” value [1, 7] was 92% and the “Population Fragmented Nuclei (%)” value [1, 7] was 41%. The “Population Healthy Nuclei (%)” value [1, 7] was 23%, the “Population Hoechst High Intensity Objects (%)” value [1, 7] was 64% and the “Population Membrane Permeable-Phenotype (%)” value [1, 7] was 0%. For the same compound, the “Population Mitochondria Different-Phenotype (%)” value [1, 7] was 0%, the “Population Mitotic Cells (%)” value [1, 7] was 7% and the “Population Normal (%)” value [1, 7] was 35%. The “Population Pyknosed Nuclei (%)” value [1, 7] was 35%, the “Population Tubulin-Different-Phenotype (%)” value [1, 7] was 0% and the “Total Cell Count” value [1, 7] was 3193. The “Population Apoptotic (%)” value [1, 8] was 80%, the “Population Fragmented Nuclei (%)” value [1, 8] was 55% and the “Population Healthy Nuclei (%)” value [1, 8] was 16%. The “Population Hoechst High Intensity Objects (%)” value [1, 8] was 46%, the “Population Membrane Permeable-Phenotype (%)” value [1, 8] was 1% and the “Population Mitochondria Different-Phenotype (%)” value [1, 8] was 3%. For the same compound, the “Population Mitotic Cells (%)” value [1, 8] was 19%, the “Population Normal (%)” value [1, 8] was 53% and the “Population Pyknosed Nuclei (%)” value [1, 8] was 28%. The “Population Tubulin-Different-Phenotype (%)” value [1, 8] was 24%, the “Total Cell Count” value [1, 8] was 92 and the “Population Apoptotic (%)” value [1, 9] was 33%. The “Population Fragmented Nuclei (%)” value [1, 9] was 66%, the “Population Healthy Nuclei (%)” value [1, 9] was 27% and the “Population Hoechst High Intensity Objects (%)” value [1, 9] was 70%. The “Population Membrane Permeable-Phenotype (%)” value [1, 9] was 6%, the “Population Mitochondria Different-Phenotype (%)” value [1, 9] was 0% and the “Population Mitotic Cells (%)” value [1, 9] was 66%. The “Population Normal (%)” value [1, 9] was 29%, the “Population Pyknosed Nuclei (%)” value [1, 9] was 5% and the “Population Tubulin-Different-Phenotype (%)” value [1, 9] was 3%. The “Total Cell Count” value [1, 9] was 391, the “Population Apoptotic (%)” value [1, 10] was 25% and the “Population Fragmented Nuclei (%)” value [1, 10] was 28%. The “Population Healthy Nuclei (%)” value [1, 10] was 67%, the “Population Hoechst High Intensity Objects (%)” value [1, 10] was 6% and the “Population Membrane Permeable-Phenotype (%)” value [1, 10] was 1%. The “Population Mitochondria Different-Phenotype (%)” value [1, 10] was 10%, the “Population Mitotic Cells (%)” value [1, 10] was 75% and the “Population Normal (%)” value [1, 10] was 93%. The “Population Pyknosed Nuclei (%)” value [1, 10] was 3%, the “Population Tubulin-Different-Phenotype (%)” value [1, 10] was 21% and the “Total Cell Count” value [1, 10] was 113. For the same compound, the “Population Apoptotic (%)” value [1, 11] was 93%, the “Population Fragmented Nuclei (%)” value [1, 11] was 44% and the “Population Healthy Nuclei (%)” value [1, 11] was 24%. For the same compound, the “Population Hoechst High Intensity Objects (%)” value [1, 11] was 66%, the “Population Membrane Permeable-Phenotype (%)” value [1, 11] was 1% and the “Population Mitochondria Different-Phenotype (%)” value [1, 11] was 0%. The “Population Mitotic Cells (%)” value [1, 11] was 6%, the “Population Normal (%)” value [1, 11] was 33% and the “Population Pyknosed Nuclei (%)” value [1, 11] was 31%. The “Population Tubulin-Different-Phenotype (%)” value [1, 11] was 0%, the “Total Cell Count” value [1, 11] was 2998 and the “Population Apoptotic (%)” value [1, 12] was 81%. For the same compound, the “Population Fragmented Nuclei (%)” value [1, 12] was 57%, the “Population Healthy Nuclei (%)” value [1, 12] was 16% and the “Population Hoechst High Intensity Objects (%)” value [1, 12] was 44%. For the same compound, the “Population Membrane Permeable-Phenotype (%)” value [1, 12] was 3%, the “Population Mitochondria Different-Phenotype (%)” value [1, 12] was 3% and the “Population Mitotic Cells (%)” value [1, 12] was 18%. The “Population Normal (%)” value [1, 12] was 55%, the “Population Pyknosed Nuclei (%)” value [1, 12] was 25% and the “Population Tubulin-Different-Phenotype (%)” value [1, 12] was 26%. For the same compound, the “Total Cell Count” value [1, 12] was 116, the “Population Apoptotic (%)” value [1, 13] was 40% and the “Population Fragmented Nuclei (%)” value [1, 13] was 71%. For the same compound, the “Population Healthy Nuclei (%)” value [1, 13] was 23%, the “Population Hoechst High Intensity Objects (%)” value [1, 13] was 77% and the “Population Membrane Permeable-Phenotype (%)” value [1, 13] was 22%. The “Population Mitochondria Different-Phenotype (%)” value [1, 13] was 4%, the “Population Mitotic Cells (%)” value [1, 13] was 60% and the “Population Normal (%)” value [1, 13] was 22%. The “Population Pyknosed Nuclei (%)” value [1, 13] was 5%, the “Total Cell Count” value [1, 13] was 411 and the “Population Apoptotic (%)” value [1, 14] was 80%. For the same compound, the “Population Fragmented Nuclei (%)” value [1, 14] was 75%, the “Population Healthy Nuclei (%)” value [1, 14] was 19% and the “Population Hoechst High Intensity Objects (%)” value [1, 14] was 78%. The “Population Membrane Permeable-Phenotype (%)” value [1, 14] was 31%, the “Population Mitochondria Different-Phenotype (%)” value [1, 14] was 0% and the “Population Mitotic Cells (%)” value [1, 14] was 20%. The “Population Normal (%)” value [1, 14] was 21%, the “Population Pyknosed Nuclei (%)” value [1, 14] was 4% and the “Population Tubulin-Different-Phenotype (%)” value [1, 14] was 4%. The “Total Cell Count” value [1, 14] was 519, the “Population Apoptotic (%)” value [1, 15] was 85% and the “Population Fragmented Nuclei (%)” value [1, 15] was 47%. The “Population Healthy Nuclei (%)” value [1, 15] was 22%, the “Population Hoechst High Intensity Objects (%)” value [1, 15] was 65% and the “Population Membrane Permeable-Phenotype (%)” value [1, 15] was 0%. For the same compound, the “Population Mitochondria Different-Phenotype (%)” value [1, 15] was 0%, the “Population Mitotic Cells (%)” value [1, 15] was 14% and the “Population Normal (%)” value [1, 15] was 34%. For the same compound, the “Population Pyknosed Nuclei (%)” value [1, 15] was 30%, the “Population Tubulin-Different-Phenotype (%)” value [1, 15] was 0% and the “Total Cell Count” value [1, 15] was 2643. For the same compound, the “Population Fragmented Nuclei (%)” value [1, 16] was 46%, the “Population Healthy Nuclei (%)” value [1, 16] was 23% and the “Population Hoechst High Intensity Objects (%)” value [1, 16] was 69%. For the same compound, the “Population Normal (%)” value [1, 16] was 30%, the “Population Tubulin-Different-Phenotype (%)” value [1, 16] was 1% and the “Total Cell Count” value [1, 16] was 2437. The “Growth Rate” value [2, 17] was 0, the “Growth Rate” value ([2]; 12 h, replicate number 1, timepoint 12 hours) was 1 and the “Growth Rate” value ([2]; 18 h, replicate number 1, timepoint 18 hours) was 1. The “Growth Rate” value ([2]; 24 h, replicate number 1, timepoint 24 hours) was 1, the “Growth Rate” value [3, 17] was 0 and the “Growth Rate” value ([3]; 6 h, replicate number 2, timepoint 6 hours) was 1. For the same compound, the “Growth Rate” value [4, 17] was 0, the “Growth Rate” value ([4]; 18 h, replicate number 2, timepoint 18 hours) was 1 and the “Growth Rate” value ([4]; 24 h, replicate number 2, timepoint 24 hours) was 1.
